Shown are actives, neighbours in structure and some others; about 2.2% of the full set was active somewhere.
CHRM1 PAM: potentiates human M1 receptor response to acetylcholine; CHO-K1 hM1, Fluo-8 calcium fluorescence, ACh EC20; 0% = ACh EC20, 100% = maximal ACh; 0.088% of 360,000 active; activation, % at 3 µM; P11229; in the data active = activation above about 19%, passing the limit was not always enough
CHRM5 PAM: CHRM5 positive allosteric modulation | P08912 | CHO-K1 hM5, Fluo-8 calcium, ACh EC20 PAM; 0% = ACh EC20, 100% = ACh EC100 | activation, % at 3 µM | 0.3% of 360,000 active | AID 624038;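 active = activation above the run cutoff, the mean activation of all test compounds plus 3 SD, cut at about 18% in these data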
Target sequence (P08912 whole entry, looked up): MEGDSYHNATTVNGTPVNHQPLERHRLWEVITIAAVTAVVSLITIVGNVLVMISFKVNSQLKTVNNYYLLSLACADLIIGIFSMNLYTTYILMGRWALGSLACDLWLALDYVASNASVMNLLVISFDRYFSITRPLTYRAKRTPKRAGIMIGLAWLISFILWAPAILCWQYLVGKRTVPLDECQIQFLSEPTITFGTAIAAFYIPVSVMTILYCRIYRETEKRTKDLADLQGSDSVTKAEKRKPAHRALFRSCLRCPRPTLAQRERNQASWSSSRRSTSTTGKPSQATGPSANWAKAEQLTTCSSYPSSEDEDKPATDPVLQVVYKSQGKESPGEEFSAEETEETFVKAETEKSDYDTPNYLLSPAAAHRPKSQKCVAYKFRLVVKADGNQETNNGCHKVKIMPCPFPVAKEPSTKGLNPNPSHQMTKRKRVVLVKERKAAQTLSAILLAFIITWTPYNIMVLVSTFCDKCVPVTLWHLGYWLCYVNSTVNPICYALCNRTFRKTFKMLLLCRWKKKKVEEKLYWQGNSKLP
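Measured by: Fluo-8 calcium fluorescence; material: human M5 receptor in CHO-K1 cells; schedule: Post-acetylcholine fluorescence recording 140 s; benchmarks: low control EC20 acetylcholine (0%), high control EC100 acetylcholine (100%); read-out: Max/basal fluorescence ratio as % of EC20–EC100 ACh window; compound: single dose, 3 µM nominal final test concentration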
CHRM5 antagonist: antagonists of human muscarinic M5 receptor (CHRM5); inhibition, % at 3 µM; 0.59% of 360,000 active; AID 624040; CHO-hM5 cells, Fluo-8 calcium fluorescence, ACh EC80; P08912;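 active = inhibition above a per-plate cutoff, the mean of that plate's test compounds plus 3 SD, cut at about 27% in these data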
M1 ag: human M1 muscarinic receptor agonism; activation, % at 3 µM; P11229; CHO-K1 hM1, Fluo-8 calcium fluorescence, agonist mode; 0% DMSO, 100% acetylcholine EC100; 0.33% of 360,000 active; AID 588814;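 active = activation above the run's mean compound activation plus 3 SD, cut at about 16% in these data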;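 also: peak over basal fluorescence ratio within a 140 s kinetic read after compound addition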
M5 ag: CHRM5 agonism in calcium assay. P08912. CHO-K1 hM5 cells, Fluo-8 calcium fluorescence; 0% DMSO wells, 100% maximal acetylcholine response. activation, % at 3 µM. 0.19% of 360,000 active;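 active = activation above the run's mean over test compounds plus 3 SD, cut at about 23% in these data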;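 also: signal is peak over basal fluorescence ratio across the kinetic read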
CHRM1 antagonist: human CHRM1 antagonism; P11229; CHO-K1 hM1, Fluo-8 calcium fluorescence, ACh EC80 antagonist; inhibition, % at 3 µM; 1.3% of 360,000 active; AID 588852;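 active = percent inhibition above its own plate's cutoff, namely the mean of that plate's compound wells plus 3 SD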;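 also: peak over basal fluorescence ratio during 140 s after agonist addition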
Large screens that a line does not name were inactive.

Cc1ccc2c(c1)C1CN(C)CCC1N2C(=O)COc1ccccc1F (stereo unspecified)	none
CCC(CC)C(=O)Nc1ccc(Sc2ccc([N+](=O)[O-])cc2)cc1	CHRM1 antagonist 35
CC(C)CNS(=O)(=O)c1ccc(CCC(=O)NC2CCCCC2)cc1	CHRM5 PAM 20
CC(=O)N(C)c1ccc(OCC(O)Cn2c3ccc(Cl)cc3c3cc(Cl)ccc32)cc1 (stereo unspecified)	none
Cc1ccc(NC(=O)c2ccc(CSc3nnc(-c4ccncc4)n3C)cc2)cc1	none
c1ccc(COc2ccc(OCCN3CCCC3)cc2)cc1	none
O=C(COc1cccnc1[N+](=O)[O-])NCCc1ccccc1	none
COC(=O)c1cc(S(=O)(=O)NCC2CCN(Cc3ccccc3F)CC2)c[nH]1	none
Fc1ccc(C2=CC(c3ccc(Br)o3)n3ncnc3N2)cc1 (stereo unspecified)	none
O=C(CNC1CCCC1)Nc1ccc(S(=O)(=O)N2CCCCC2)cc1	none
Cc1ccccc1OCCN1C(=O)C(=O)c2cccc(C)c21	none
CN1CCN(c2ccc(NC(=O)COc3ccccc3[N+](=O)[O-])cc2)CC1	none
CCc1nn(C(C)C(=O)NCCN2CCN(c3cccc(C)c3C)CC2)c(=O)c2cc3occc3n12 (stereo unspecified)	none
CCC(=O)Nc1ccc(C(=O)COC(=O)c2sc(C)nc2C)cc1	none
COc1cc(/C=C(\C#N)C(=O)NCCc2ccccc2)cc(OC)c1O	none
COc1ccc2c(COC(=O)c3cccc(S(=O)(=O)NCC(C)C)c3)cc(=O)oc2c1	CHRM1 antagonist 38
Cn1ccnc1C1CCCCN1Cc1nc(Cc2cccc(C(F)(F)F)c2)no1 (stereo unspecified)	CHRM1 antagonist 54
O=C(CSc1nnnn1C1CCCCC1)Nc1ccccc1F	none
O=C1Nc2ccc(Br)cc2/C1=C/C1CC=CCC1 (stereo unspecified)	CHRM5 PAM 25.7
CCOc1ccc(NC(=O)Nc2cccc(C(=O)O)c2)cc1	none
OC(COCc1ccco1)CN1CCN(C(c2ccccc2)c2ccccc2)CC1 (stereo unspecified)	CHRM1 antagonist 67
COc1cc(-c2nnc(COC(=O)c3ccc([N+](=O)[O-])o3)o2)cc(OC)c1OC	none
Cn1c(SCC(=O)Nc2ccccc2)nc2c([nH]c3ccccc32)c1=O	CHRM1 antagonist 35
O=C(O)c1cc(Cl)ccc1-c1ccc(/C=C/c2cc(C(F)(F)F)[nH]c(=O)n2)o1	M5 ag 42
CC1=C(C(=O)OCC2CCCO2)C(c2ccncc2)C2=C(CCCC2=O)N1 (stereo unspecified)	none
CCCCn1cnc2c1c(=O)[nH]c(=O)n2CCCC	CHRM5 PAM 19
CN(Cc1cn(C)nc1-c1ccc(Oc2ccccc2)cc1)Cc1cnc2ccccn12	CHRM1 antagonist 24
COc1ccccc1CN1CCC(CNS(=O)(=O)c2cc(-c3cc(C)no3)ccc2OC)CC1	CHRM1 antagonist 93.4
COc1ccccc1N1CCN(C(=O)C2CCN(S(=O)(=O)c3ccc4c(c3)CC(C)N4C(=O)C3CC3)CC2)CC1 (stereo unspecified)	none
CCOC(=O)C1=C(C)N(CCO)C(=O)NC1c1ccccc1 (stereo unspecified)	CHRM5 PAM 20
CC(C)OP(=O)(OC(C)C)C(NC(=O)c1ccc(Br)cc1)c1ccccc1 (stereo unspecified)	none
CC(C)(C)n1nc2c(c1NC(=O)c1ccc(Br)cc1)CS(=O)C2 (stereo unspecified)	none
Cc1cc2cc(CNC(=O)c3ccc(S(=O)(=O)N4CCCCC4)cc3)ccc2n1C	none
CCS(=O)(=O)N1CCC(C(=O)Nc2cc(C)ccc2O)CC1	none
CC1CCCCN1CC(=O)Nc1ccc(Oc2ccccc2)cc1 (stereo unspecified)	CHRM1 antagonist 69
Cc1cccc(-n2c(O)cnc2Nc2nc(C)cc(C)n2)c1	CHRM5 antagonist 27
CCCS(=O)(=O)N1CCN(Cc2ccccc2C(F)(F)F)CC1	none
Cc1nn(CC(=O)NCCN2CCCCCC2)c(=O)c2nn(-c3ccccc3)c(C)c12	none
O=C(CN1CCc2ccccc2C1)Nc1ccccc1C(=O)NC1CC1	none
CCOC(=O)N1CCN(C(=O)CS(=O)(=O)Cc2nc(-c3cccc(OC)c3)oc2C)CC1	none
CC(C)c1ccccc1NC(=O)COC(=O)c1ccc(Cl)c(S(=O)(=O)N2CCCCCC2)c1	none
COc1ccccc1Nc1nc(-c2sc(NC(=O)c3ccco3)nc2C)cs1	none
O=C(Nc1ccc(Br)cc1)NC1CCCCCCC1	CHRM1 antagonist 30.4
CCC1CCCCN1CC(=O)c1c(C)[nH]c2ccc(OC)cc12 (stereo unspecified)	none
CCc1nnc(NC(=O)c2ccncc2)s1	CHRM5 PAM 20
O=[N+]([O-])c1ccc(C[n+]2cccc3c4ccccc4ccc32)cc1	none
CCCC(=O)N1CCCC1(C)C(=O)Nc1ccc(OC(F)F)cc1 (stereo unspecified)	none
O=C(NC1CCCC1)C(c1cccnc1)N(C(=O)c1csnn1)C1CC1 (stereo unspecified)	none
CN1CCN(C2Cc3cc(Cl)ccc3Sc3cc(F)ccc32)CC1 (stereo unspecified)	CHRM5 antagonist 59, CHRM1 antagonist 99
Cc1csc2c(N3CCN(C(=S)Nc4ccc(F)cc4F)CC3)ncnc12	CHRM5 antagonist 29, M1 ag 23
CCCn1c(SCC(=O)Nc2ccc(OCC)cc2)nnc1C(C)C	CHRM5 PAM 19
COc1ccc(CCNC(=O)Cn2cnc3sc(C)c(-c4ccc(F)cc4)c3c2=O)cc1OC	M1 ag 18
Cc1c(CCOC(=O)c2ccccc2)sc[n+]1Cc1ccccc1	CHRM5 antagonist 95, CHRM1 antagonist 98
C=CCOc1ccc(/C=C/C(=O)OCC(=O)N(C)CC(=O)Nc2ccc(F)cc2)cc1	none
O=C(N/N=C/c1coc2ccccc2c1=O)c1ccc(Cl)cc1	none
CC(C)N1CSC(=S)N(Cc2ccccc2)C1	CHRM5 PAM 18.2
COCC(C)NC(=O)CSc1nc2ccccc2c(=O)n1CCc1ccc(S(N)(=O)=O)cc1 (stereo unspecified)	CHRM1 antagonist 30
C1=C(c2ccc(-c3ccccc3)cc2)Nc2ncnn2C1c1ccco1 (stereo unspecified)	M1 ag 120.4, M5 ag 52.5, CHRM1 antagonist 44.6
COc1ccccc1CCC(=O)Nc1ccc(C)cc1Cl	none
O=C(Nc1cccc(C(F)(F)F)c1)C(=O)N1CCCCC1	CHRM5 PAM 20
Cc1nnc(SCc2c(Cl)cccc2[N+](=O)[O-])s1	CHRM5 PAM 20
COc1ccc(SC[C@H](Cc2ccccc2)N2CC[C@@H](C(C)(C)C)CCC2=O)cc1	none

High-throughput results as filed in PubChem.
